Measurements reported in paper PMC11143523 (Acta Pharmaceutica Sinica. B, 2024).
Where “and” joins values, the source holds several entries; their conditions need not be identical. Identical values can stand only once. Values belong to the compound of their own block, whether it stands above or below them. Square brackets hold non-standard residues; d marks the D form. Peptide text beside a SMILES is read from it. * marks the point of attachment. Ala(cPent) = N[C@@H](CC1CCCC1)C(=O)O; Cbz = O=C(OCc1ccccc1)*

Columns and labels:
APC‒Asef = target: T1, APC‒Asef (Homo sapiens, UniProt P25054); test: Fluorescence-polarization; format: binding; details: for inhibition at 400 µM: read-out: Inhibitory activity (inhibition rate %), at 400 μmol/L
T1 sequence (P25054 303-739): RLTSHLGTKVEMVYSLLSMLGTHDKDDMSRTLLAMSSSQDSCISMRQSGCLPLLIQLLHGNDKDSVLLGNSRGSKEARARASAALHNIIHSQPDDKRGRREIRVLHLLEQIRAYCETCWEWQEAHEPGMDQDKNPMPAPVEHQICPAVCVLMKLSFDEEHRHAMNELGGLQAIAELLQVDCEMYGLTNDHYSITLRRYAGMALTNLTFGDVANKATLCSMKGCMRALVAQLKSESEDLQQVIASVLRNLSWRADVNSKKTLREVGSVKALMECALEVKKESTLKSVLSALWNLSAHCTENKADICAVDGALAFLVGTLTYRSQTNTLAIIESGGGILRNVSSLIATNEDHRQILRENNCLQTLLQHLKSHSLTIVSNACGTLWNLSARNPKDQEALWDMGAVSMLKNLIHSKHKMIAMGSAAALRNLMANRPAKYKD

APC‒Asef interaction [1] = target: T2, APC‒Asef interaction (Homo sapiens, UniProt P25054); test: Co-IP of APC‒Asef in drug-treated HEK293T cell lysates; format: biochemical; details: AT46 0.2, 1 or 5 μmol/L, 2 h
T2 sequence (P25054 303-876): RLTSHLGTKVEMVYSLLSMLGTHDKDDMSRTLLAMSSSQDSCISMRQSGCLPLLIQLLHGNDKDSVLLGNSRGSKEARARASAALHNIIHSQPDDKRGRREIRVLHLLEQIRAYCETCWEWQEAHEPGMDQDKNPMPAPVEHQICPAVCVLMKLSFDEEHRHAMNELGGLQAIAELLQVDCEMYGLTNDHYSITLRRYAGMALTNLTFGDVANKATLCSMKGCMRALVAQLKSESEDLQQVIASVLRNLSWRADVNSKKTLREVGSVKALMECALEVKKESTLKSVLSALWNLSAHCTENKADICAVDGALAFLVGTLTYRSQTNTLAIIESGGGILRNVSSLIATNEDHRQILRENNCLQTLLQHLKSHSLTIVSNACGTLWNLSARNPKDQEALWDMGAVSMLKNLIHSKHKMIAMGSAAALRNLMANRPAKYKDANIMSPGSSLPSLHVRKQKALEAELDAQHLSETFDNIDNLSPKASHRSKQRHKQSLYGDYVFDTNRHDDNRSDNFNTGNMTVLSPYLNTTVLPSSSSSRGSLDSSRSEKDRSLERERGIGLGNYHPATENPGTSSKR

APC‒Asef interaction [2] = target: T2, APC‒Asef interaction; test: Co-IP of exogenous HA-APC and FLAG-Asef in treated HEK293T cells; format: cell-based; details: 20 μmol/L, 48 h
Summary of the method: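 HEK293T cells transfected with HA-APC (303‒876) and Flag-Asef plasmids, then exposed to test compound at 20 μmol/L or DMSO for 48 h. Cells lysed in 0.3% NP-40 buffer (50 mmol/L Tris-HCl pH 7.5, 150 mmol/L NaCl, PMSF, NaF, Na₃VO₄, protease inhibitors). Lysate incubated with anti-FLAG magnetic beads 3 h at 4 °C. Bound protein eluted by boiling 10 min at 95 °C in loading buffer.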

SW480 cells [3] = test: Wound healing assay; format: cell-based; details: 20 μmol/L, 48 h
Summary of the method: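 SW480 cells (1 × 10⁶) grown to confluence at 37 °C, 5% CO₂, then scratched and PBS-washed. Cells cultured in 1% FBS medium with test compound (20 μmol/L) or DMSO. Wound imaged at scratching and after 48 h. Migration expressed relative to DMSO group, mean ± SD of n = 3 independent experiments.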

SW480 cells [4] = test: Transwell migration assay; format: cell-based; details: 20 μmol/L, 72 h
Summary of the method: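 SW480 cells seeded at 1.5 × 10⁵ per insert in serum-free medium, with complete medium below. Test compound (20 μmol/L) or DMSO added to both chambers for 72 h. Nonmigrated cells swabbed off; migrated cells crystal-violet stained and counted. Counts normalized to DMSO-treated mean, n = 3 independent experiments, mean ± SD.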

SW480 cells [5] = test: Cell cytotoxicity assay; format: cell-based; details: 20 μmol/L, 48 h
[6] = Pharmacokinetic study in mice; format: in vivo; details: male, BALB/c, mouse, plasma, ip, 1 mg/kg
Summary of the method: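 Male BALB/c mice (n = 3/group) dosed once i.p. at 1 mg/kg (5 mL/kg) in DMSO:Cremophor EL:10% HP-β-CD in saline (2:8:90). Blood taken from dorsal metatarsal vein predose and at 0.083–48 h. Plasma obtained by centrifugation at 4000 × g, 5 min, 4 °C. Analysed by LC‒MS/MS on C18 column with acetonitrile/water/0.1% formic acid gradient, negative MRM mode.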

[7] = IC50 ± SD, FP competition assay, three independent experiments

SMILES: CC(C)C[C@H](NC(=O)[C@H](CO)NC(=O)[C@H](CCC(=O)O)NC(=O)c1ccncn1)C(=O)NCCc1ccccc1 [AT3]
IC50 (APC‒Asef; [7]): 323 µM
inhibition at 400 µM (APC‒Asef): 54.6 ± 2%

Inhibitory activity (inhibition rate %) (APC‒Asef; at 400 μmol/L): 13.1 ± 0.7%
inhibition at 400 µM (APC‒Asef): 13%
SMILES: CC(C)C[C@H](NC(=O)[C@H](CO)NC(=O)[C@H](CCC(=O)O)NC(=O)c1ccncn1)C(=O)NCC=Cc1ccccc1 [AT4]

SMILES: CC(C)C[C@H](NC(=O)[C@H](CC1CC1)NC(=O)[C@H](CCC(=O)O)NC(=O)c1ccncn1)C(=O)NC1CC1c1ccccc1 (stereo partly drawn) [AT7]
IC50 (APC‒Asef; [7]): 61.3 ± 7.2 µM

SMILES: CC(C)C[C@H](NC(=O)[C@H](CC1CCCCC1)NC(=O)[C@H](CCC(=O)O)NC(=O)c1ccncn1)C(=O)NC1CC1c1ccccc1 (stereo partly drawn) [AT8]
IC50 (APC‒Asef; [7]): 168 ± 9.5 µM

SMILES: CC(C)C[C@H](NC(=O)[C@H](Cc1ccccc1)NC(=O)[C@H](CCC(=O)O)NC(=O)c1ccncn1)C(=O)NC1CC1c1ccccc1 (stereo partly drawn) [AT9]
IC50 (APC‒Asef; [7]): 95.4 ± 7.5 µM

IC50 (APC‒Asef; [7]): 9.3 µM and 9.34 µM
fold increase in potency over AT6 (APC‒Asef; from FP IC50): 2 fold
SMILES: CC(C)C[C@H](NC(=O)[C@H](Cc1ccc2ccccc2c1)NC(=O)[C@H](CCC(=O)O)NC(=O)c1ccncn1)C(=O)NC1CC1c1ccccc1 (stereo partly drawn) [AT10]

IC50 (APC‒Asef; pIC50, test set, Table 3, pIC50 = ‒Log [IC50 (μmol/L) × 10^−6]): 0.708 µM
SMILES: CSc1nccc(C(=O)N[C@@H](CCC(=O)O)C(=O)N[C@@H](Cc2ccc3ccccc3c2)C(=O)N[C@@H](CC(C)C)C(=O)NC2CC2c2ccccc2)n1 (stereo partly drawn) [AT38]

SMILES: CSc1nccc(C(=O)N[C@@H](CC(=O)O)C(=O)N[C@@H](Cc2ccc3ccccc3c2)C(=O)N[C@@H](CC(C)C)C(=O)NC2CC2c2ccccc2)n1 (stereo partly drawn) [AT41]
IC50 (APC‒Asef; [7]): 19.3 ± 0.58 µM

IC50 (APC‒Asef; [7]): 33 µM and 33.1 µM
SMILES: CSc1nccc(C(=O)N[C@@H](CCC(=O)O)C(=O)N[C@@H](CC2CCCCC2)C(=O)N[C@@H](CC(C)C)C(=O)NC2CC2c2ccccc2)n1 (stereo partly drawn) [AT42]

SMILES: CSc1nccc(C(=O)N[C@@H](CCC(=O)O)C(=O)N[C@H](Cc2ccc3ccccc3c2)C(=O)N[C@@H](CC(C)C)C(=O)NC2CC2c2ccccc2)n1 (stereo partly drawn) [AT43]
IC50 (APC‒Asef; [7]): 127 ± 6.6 µM

SMILES: CSc1nccc(C(=O)N[C@@H](CCC(=O)O)C(=O)N[C@@H](Cc2ccc3ccccc3c2)C(=O)N[C@@H](CC(C)C)C(=O)N[C@@H]2C[C@H]2c2ccccc2)n1 [AT44]
IC50 (APC‒Asef; [7]): 0.48 ± 0.07 µM

SMILES: CSc1nccc(C(=O)N[C@@H](CCC(=O)O)C(=O)N[C@@H](Cc2ccc3ccccc3c2)C(=O)N[C@@H](CC(C)C)C(=O)N[C@H]2C[C@@H]2c2ccccc2)n1 [AT45]
IC50 (APC‒Asef; [7]): 8.61 ± 0.12 µM

SMILES: CSc1ncc(Br)c(C(=O)N[C@@H](CCC(=O)O)C(=O)N[C@@H](Cc2ccc3ccccc3c2)C(=O)N[C@@H](CC(C)C)C(=O)N[C@@H]2C[C@H]2c2ccccc2)n1 [AT46]
IC50 (APC‒Asef; [7]): 0.11 ± 0.003 µM
fold increase in potency over parental MAI-400 (APC‒Asef; from FP IC50): 24 fold
disruption of APC‒Asef interaction (Co-IP) (APC‒Asef interaction [1]): dose-dependently attenuated the APC‒Asef interaction in cell lysates
disruption of APC‒Asef interaction (Co-IP) (APC‒Asef interaction [2]): no disrupting effect on the APC‒Asef interaction in the cell model
migration of SW480 cells, wound healing (SW480 cells [3]): no inhibition
migration of SW480 cells, Transwell (SW480 cells [4]): no inhibition
survival ability (proliferative viability) of SW480 cells, CCK-8 (SW480 cells [5]): did not damage the survival ability of SW480 cells
AUC(0-t) [6]: 124 ± 18.4 ng·h/mL
Cmax [6]: 60.8 ± 5.65 ng/mL
MRT [6]: 1.96 ± 0.58 h
Tmax [6]: 0.83 ± 0.29 h
half-life [6]: 1.2 ± 0.5 h

SMILES: CSc1ncc(Br)c(C(=O)N[C@@H](CCC(=O)OC(C)(C)C)C(=O)N[C@@H](Cc2ccc3ccccc3c2)C(=O)N[C@@H](CC(C)C)C(=O)N[C@@H]2C[C@H]2c2ccccc2)n1 [AT47]
inhibition at 400 µM (APC‒Asef): 24.4%
disruption of APC‒Asef interaction (Co-IP) (APC‒Asef interaction [2]): notably diminished APC‒Asef PPI
migration of SW480 cells, wound healing (SW480 cells [3]): inhibited the migration of SW480 cells
migration of SW480 cells, Transwell (SW480 cells [4]): suppressed the migration of SW480 cells
survival ability (proliferative viability) of SW480 cells, CCK-8 (SW480 cells [5]): did not damage the survival ability of SW480 cells
AUC(0-t) [6]: 4800 ± 868 ng·h/mL
Cmax [6]: 1460 ± 119 ng/mL
MRT [6]: 4.97 ± 1.49 h
Tmax [6]: 1.67 ± 0.58 h
half-life [6]: 11.8 ± 5.7 h

AUC(0-t) [6]: 52.4 ± 6.07 ng·h/mL
Cmax [6]: 101 ± 25 ng/mL
MRT [6]: 0.43 ± 0.07 h
Tmax [6]: 0.25 h
half-life [6]: 0.24 ± 0.06 h
SMILES: C[C@H](NC(=O)OCc1ccccc1)C(=O)NCC(=O)N[C@@H](CCC(=O)O)C(=O)N[C@@H](C)C(=O)N[C@@H](CC1CCCC1)C(=O)N[C@@H](Cc1ccc(O)cc1)C(=O)N[C@@H](CCC(=O)O)C(N)=O [MAI-203, reference compound] (Cbz-AGEA[Ala(cPent)]YE-NH2; N-terminus and C-terminus assumed)
